# Published values gathered from unrelated publications.
# Each line is one published result; the experiments were not run side by side.
# Target: Macrophage-stimulating protein receptor (MST1R, Homo sapiens, UniProt Q04912)
Structure (SMILES),assay,conditions,quantity,value
Cc1sc(C(=O)NC2COC2)cc1-n1cc(NC(=O)Nc2c(F)cccc2Cl)cn1,"enzyme activity, inhibitor",10 µM,remaining activity,96.9%
O=C(N1CCS(=O)(=O)CC1)N1C[C@H](c2ccc(OC(F)(F)F)cc2)C[C@H](c2nc(C3CC3)no2)C1,"cell-free assay, competition with immobilised ligand",1 µM,remaining binding,100%
CNC(=O)c1cc2c(Oc3ccc(NC(=O)C4(C(=O)Nc5ccc(F)cc5)CC4)cc3)ccnc2cc1OC,"enzyme activity, inhibitor, radiometric",1 µM,inhibition,90%
O=C1Nc2ccc(Cl)cc2C1=Cc1cc(Cl)c(O)c(Cl)c1,cell-free assay,0.5 µM,remaining signal,94.8%
Cc1cc(NC(=O)c2cccc3cc(-c4cccc5[nH]nc(N)c45)ccc23)ccc1F,"enzyme activity, inhibitor",0.1 µM,activity vs control,110%
Nc1ncnc2occ(-c3ccc(NC(=O)Nc4cc(C(F)(F)F)ccc4F)cc3)c12,cell-free assay,20 µM,remaining signal,7.4%
CCCCN(CCCC)C(=O)CN1C[C@@H](c2cc(OC)c3c(c2)OCO3)[C@H](C(=O)O)[C@H]1CC(C)(C)CCC,"cell-free assay, competition with immobilised ligand",1 µM,remaining binding,100%
CC/C(=N\NC(=O)NCc1cccc(O)c1)c1ccc(O)c(C)c1O,"enzyme activity, inhibitor",0.1 µM,inhibition,-1.5%
O=C1NC(=O)c2cc(Nc3ccc(F)cc3)c(Nc3ccc(F)cc3)cc21,cell-free assay,0.5 µM,remaining signal,100%
CCc1ccccc1C(=O)Nc1n[nH]c2c(C)c(F)c(C3C(C#N)=C(C)N(C)C(C)=C3C#N)cc12,"cell-free assay, competition with immobilised ligand",1 µM,remaining binding,100%
CNC(=O)c1cc(Oc2ccc(NC(=O)Nc3ccc(Cl)c(C(F)(F)F)c3)cc2)ccn1,cell-free assay,0.3 µM,inhibition,-10%
Cc1cnc(NC2CCOCC2)nc1-n1cnc(C(=O)NC(CN)c2cc(F)cc(Cl)c2)c1 (stereo not shown),"enzyme activity, inhibitor, radiometric",1 µM,remaining activity,107%
Cc1ccc(C(=O)Nc2ccc(CN3CCN(C)CC3)c(C(F)(F)F)c2)cc1C#Cc1cnc2cccnn12,cell-free assay,23.5 nM,remaining signal,100%
O=C(NS(=O)(=O)c1ccc(NCC2CCOCC2)c([N+](=O)[O-])c1)c1ccc(N2CCN(Cc3ccc(C(F)(F)F)cc3-c3ccc(Cl)cc3)CC2)cc1Oc1cnc2[nH]ccc2c1,"cell-free assay, competition with immobilised ligand",1 µM,remaining binding,96%
CCCCNc1ncc2c(-c3ccc(F)cc3)nn(C[C@H]3CC[C@H](N)CC3)c2n1,"target engagement in cells, inhibitor, chemoproteomics",20 mM,inhibition,-12.3%
CNCc1ccccc1-c1csc([C@@H](C)Nc2nc(C)nc3cc(OC)c(OC)cc23)c1,"cell-free assay, competition with immobilised ligand",1 µM,remaining binding,100%
CCN(CC)CCNC(=O)c1c(C)[nH]c(/C=C2\C(=O)Nc3ccc(F)cc32)c1C,"enzyme activity, inhibitor",1 µM,remaining activity,138%
CO[C@H]1CC[C@H](CNc2ccc(S(=O)(=O)NC(=O)c3ccc(N4CCN(CC5=C(c6ccc(Cl)cc6)CC(C)(C)CC5)CC4)cc3Oc3cnc4[nH]ccc4c3)cc2[N+](=O)[O-])CC1,"cell-free assay, competition with immobilised ligand",1 µM,remaining binding,92%
Cc1ccc(Nc2nccc(N(C)c3ccc4c(C)n(C)nc4c3)n2)cc1S(N)(=O)=O,cell-free assay,0.3 µM,inhibition,-3%
